Tests used:
[1] = Half life in iv dosed rat by cassette studies; format: ADME, organism-based; conditions: in vivo
Method in brief: (§1)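 Rat PK from intravenous cassette dosing, in which several compounds are given together in one IV administration, followed by plasma sampling to derive clearance, Vdss and elimination half-life.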

[2] = Half life in iv dosed dog by cassette studies; format: ADME, organism-based, Canis lupus familiaris; conditions: in vivo
Method in brief: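 Dog half-life from intravenous cassette dosing, with compounds co-administered IV and plasma sampled for elimination t1/2.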

[3] = Clearance in iv dosed rat by cassette studies; format: ADME, organism-based; conditions: in vivo; method in brief: as §1
[4] = Volume of distribution at steady state in iv dosed rat by cassette studies; format: ADME, organism-based; conditions: in vivo, read-out: Vdss; method in brief: as §1
[5] = Clearance in iv dosed rat by singleton studies; format: ADME, organism-based; conditions: in vivo
Method in brief: (§2)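 Rat PK from intravenous singleton dosing, in which each compound is given alone IV, followed by plasma sampling to derive clearance, Vdss and elimination half-life.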

[6] = Volume of distribution at steady state in iv dosed rat by singleton studies; format: ADME, organism-based; conditions: in vivo, read-out: Vdss; method in brief: as §2
[7] = Volume of distribution at steady state in Sprague-Dawley rat at 0.5 mg/kg, iv; format: ADME, organism-based; design: dose 0.5 mg/kg, route intravenous; conditions: in vivo, read-out: Vdss
Method in brief: (§3)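 Single-dose pharmacokinetics in male animals, with rats being Sprague Dawley. IV dosing was 0.5 mg/kg (rat N = 2, dog N = 3). Oral dosing was 3 mg/kg (rat N = 3, dog N = 2). Plasma was sampled to derive Cmax, Tmax, AUCinf, clearance, Vdss and t1/2, and oral bioavailability (F) was calculated from the PO versus IV exposure.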

[8] = Clearance in Beagle dog at 0.5 mg/kg, iv; format: ADME, organism-based, Canis lupus familiaris; design: dose 0.5 mg/kg, route intravenous; conditions: in vivo; method in brief: as §3
[9] = Half life in Beagle dog at 0.5 mg/kg, iv; format: ADME, organism-based, Canis lupus familiaris; design: dose 0.5 mg/kg, route intravenous; conditions: in vivo; method in brief: as §3
[10] = AUC (infinity) in Beagle dog at 0.5 mg/kg, iv; format: ADME, organism-based, Canis lupus familiaris; design: time infinity, dose 0.5 mg/kg, route intravenous; conditions: plasma; method in brief: as §3
[11] = Half life in Sprague-Dawley rat at 0.5 mg/kg, iv; format: ADME, organism-based; design: dose 0.5 mg/kg, route intravenous; conditions: in vivo; method in brief: as §3
[12] = Volume of distribution at steady state in Beagle dog at 0.5 mg/kg, iv; format: ADME, organism-based, Canis lupus familiaris; design: dose 0.5 mg/kg, route intravenous; conditions: in vivo, read-out: Vdss; method in brief: as §3
[13] = AUC (infinity) in Sprague-Dawley rat at 3 mg/kg, po; format: ADME, organism-based; design: dose 3 mg/kg, route oral, time infinity; conditions: plasma; method in brief: as §3
[14] = Clearance in Sprague-Dawley rat at 0.5 mg/kg, iv; format: ADME, organism-based; design: dose 0.5 mg/kg, route intravenous; conditions: in vivo; method in brief: as §3
[15] = Cmax in Beagle dog at 3 mg/kg, po; format: ADME, organism-based, Canis lupus familiaris; design: dose 3 mg/kg, route oral; conditions: in vivo; method in brief: as §3
[16] = Tmax in Sprague-Dawley rat at 3 mg/kg, po; format: ADME, organism-based; design: dose 3 mg/kg, route oral; conditions: in vivo; method in brief: as §3
[17] = Absolute oral bioavailability in Sprague-Dawley rat at 3 mg/kg; format: ADME, organism-based; conditions: in vivo; method in brief: as §3
[18] = Tmax in Beagle dog at 3 mg/kg, po; format: ADME, organism-based, Canis lupus familiaris; design: dose 3 mg/kg, route oral; conditions: in vivo; method in brief: as §3
[19] = AUC (infinity) in Sprague-Dawley rat at 0.5 mg/kg, iv; format: ADME, organism-based; design: time infinity, dose 0.5 mg/kg, route intravenous; conditions: plasma; method in brief: as §3
[20] = Absolute oral bioavailability in Beagle dog at 3 mg/kg; format: ADME, organism-based, Canis lupus familiaris; conditions: in vivo; method in brief: as §3
[21] = Cmax in Sprague-Dawley rat at 3 mg/kg, po; format: ADME, organism-based; design: dose 3 mg/kg, route oral; conditions: in vivo; method in brief: as §3
[22] = AUC (infinity) in Beagle dog at 3 mg/kg, po; format: ADME, organism-based, Canis lupus familiaris; design: time infinity, dose 3 mg/kg, route oral; conditions: plasma; method in brief: as §3
[23] = Half life in iv dosed rat by singleton studies; format: ADME, organism-based; conditions: in vivo; method in brief: as §2
[24] = Half life in iv dosed dog by singleton studies; format: ADME, organism-based, Canis lupus familiaris; conditions: in vivo
Method in brief: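 Dog half-life from intravenous singleton dosing, with each compound given alone IV and plasma sampled for elimination t1/2.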

| half-life [1] | clearance [3] | Vd [4] | Structure (SMILES) | other results |
| --- | --- | --- | --- | --- |
| 2.1 h | 13.1 mL/min/kg | 1.6 L/kg | O=C(Nc1ccc(-n2ccccc2=O)cn1)[C@H]1C[C@](O)(c2ccc(F)c(F)c2)CN1C(=O)Nc1ccc(Cl)cc1 | half-life [2]: 2.1 h |
| 1.9 h | 2.89 mL/min/kg | 0.393 L/kg | O=C(Nc1ccc(-n2ccccc2=O)cn1)[C@H]1C[C@](O)(c2ccccc2C(F)(F)F)CN1C(=O)Nc1ccc(Cl)cc1 | half-life [2]: 1 h |
| 2.9 h |  |  | O=C(Nc1ccc(-n2ccccc2=O)cn1)[C@H]1C[C@](O)(c2ccccc2)CN1C(=O)Nc1ccc(Cl)cc1 | clearance [5]: 6.73 mL/min/kg; half-life [2]: 2.9 h; Vd [6]: 1.49 L/kg |
| 3.3 h | 7.64 mL/min/kg | 1.81 L/kg | O=C(Nc1ccc(-n2ccccc2=O)cn1)[C@H]1C[C@](O)(c2ccc(F)cc2F)CN1C(=O)Nc1ccc(Cl)cc1 | Vd [7]: 2.4 L/kg; clearance [8]: 2.1 mL/min/kg; half-life [9]: 12.6 h; AUC(0-inf) [10]: 4870 ng·h/mL; half-life [11]: 3.3 h; Vd [12]: 2 L/kg; AUC(0-inf) [13]: 1010 ng·h/mL; clearance [14]: 9.5 mL/min/kg; Cmax [15]: 397 ng/mL; half-life [2]: 7.3 h; Tmax [16]: 1.7 h; bioavailability [17]: 19%; Tmax [18]: 2 h; AUC(0-inf) [19]: 978 ng·h/mL; bioavailability [20]: 24%; Cmax [21]: 236 ng/mL; AUC(0-inf) [22]: 6450 ng·h/mL |
| 2.4 h |  |  | CC[C@@]1(O)C[C@H](C(=O)Nc2ccc(-n3ccccc3=O)cc2F)N(C(=O)Nc2ccc(Cl)cc2)C1 |  |
| 5.2 h |  |  | CC[C@@]1(O)C[C@H](C(=O)Nc2ccc(-n3cccc(C)c3=O)cc2F)N(C(=O)Nc2ccc(Cl)cc2)C1 |  |
| 1.4 h | 6.78 mL/min/kg | 0.438 L/kg | Cc1cccc([C@@]2(O)C[C@H](C(=O)Nc3ccc(-n4ccccc4=O)cn3)N(C(=O)Nc3ccc(Cl)cc3)C2)c1 |  |
|  |  |  | O=C(Nc1ccc(-n2ccccc2=O)cc1F)[C@H]1C[C@](O)(c2ccccc2)CN1C(=O)Nc1ccc(Cl)cc1 | half-life [23]: 4 h |
| 1.7 h |  |  | CC[C@@]1(OC)C[C@H](C(=O)Nc2ccc(-n3ccccc3=O)cc2F)N(C(=O)Nc2ccc(Cl)cc2)C1 |  |
| 1.6 h |  |  | Cc1cccn(-c2ccc(NC(=O)[C@H]3C[C@@](C)(O)CN3C(=O)Nc3ccc(Cl)cc3)c(F)c2)c1=O |  |
| 1.8 h | 9.44 mL/min/kg | 1.97 L/kg | O=C(Nc1ccc(-n2ccccc2=O)cn1)[C@H]1C[C@](O)(c2ccc(F)cc2)CN1C(=O)Nc1ccc(Cl)cc1 |  |
| 2.6 h |  |  | CO[C@@H]1C[C@H](C(=O)Nc2ccc(-n3ccccc3=O)cc2F)N(C(=O)Nc2ccc(Cl)cc2)C1 [ERIBAXABAN] | half-life [24]: 4.9 h; clearance [5]: 12 mL/min/kg; half-life [23]: 2 h; Vd [6]: 1.1 L/kg |
| 2 h |  |  | CO[C@@H]1C[C@H](C(=O)Nc2ccc(-n3ccccc3=O)cn2)N(C(=O)Nc2ccc(Cl)cc2)C1 |  |
| 1.4 h |  |  | CCO[C@]1(CC)C[C@H](C(=O)Nc2ccc(-n3ccccc3=O)cc2F)N(C(=O)Nc2ccc(Cl)cc2)C1 |  |
| 2.9 h | 4.16 mL/min/kg | 0.923 L/kg | O=C(Nc1ccc(-n2ccccc2=O)cn1)[C@H]1C[C@](O)(c2ccccc2Cl)CN1C(=O)Nc1ccc(Cl)cc1 | half-life [2]: 0.8 h |
| 1.3 h | 5.12 mL/min/kg | 0.468 L/kg | Cc1ccccc1[C@@]1(O)C[C@H](C(=O)Nc2ccc(-n3ccccc3=O)cn2)N(C(=O)Nc2ccc(Cl)cc2)C1 |  |
| 1.8 h | 10.3 mL/min/kg | 1.58 L/kg | Cc1ccc([C@@]2(O)C[C@H](C(=O)Nc3ccc(-n4ccccc4=O)cn3)N(C(=O)Nc3ccc(Cl)cc3)C2)cc1 |  |
| 1.7 h |  |  | CO[C@]1(C)C[C@H](C(=O)Nc2ccc(-n3ccccc3=O)cc2F)N(C(=O)Nc2ccc(Cl)cc2)C1 |  |

Reference: ChEMBL document CHEMBL1153922, “Exploration of 4,4-disubstituted pyrrolidine-1,2-dicarboxamides as potent, orally active Factor Xa inhibitors with extended duration of action” (Bioorg Med Chem, 2009)
